Our source for the Activity, EC50 and Drug metabolism values is ChEMBL document CHEMBL3745639, “Structure-activity relationships for lipoprotein lipase agonists that lower plasma triglycerides in vivo” (Eur J Med Chem, 2015).

Calls of active or inactive are those of the source. Unless noted, the rule behind the calls is not given here.

In data set [1] the target is T1, Lipoprotein lipase (Bos taurus) (UniProt P11151).
T1 sequence (whole entry): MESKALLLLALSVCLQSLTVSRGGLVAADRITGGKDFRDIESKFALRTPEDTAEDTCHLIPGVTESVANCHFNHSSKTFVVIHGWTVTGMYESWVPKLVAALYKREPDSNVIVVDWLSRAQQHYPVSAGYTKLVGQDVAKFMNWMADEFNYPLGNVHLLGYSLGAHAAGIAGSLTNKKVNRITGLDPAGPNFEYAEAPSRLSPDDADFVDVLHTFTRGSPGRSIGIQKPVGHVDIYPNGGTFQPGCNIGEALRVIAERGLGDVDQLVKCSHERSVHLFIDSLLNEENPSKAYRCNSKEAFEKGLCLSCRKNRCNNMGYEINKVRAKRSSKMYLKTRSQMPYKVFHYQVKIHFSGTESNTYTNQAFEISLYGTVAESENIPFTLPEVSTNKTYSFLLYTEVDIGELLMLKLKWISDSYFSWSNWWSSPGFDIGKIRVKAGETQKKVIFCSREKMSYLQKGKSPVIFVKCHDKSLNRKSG
The data set is described as follows: Induction of bovine LPL stabilization using intralipid as substrate at 3.12 uM preincubated for 10 mins with human recombinant ANGPTL4 followed by substrate addition measured after 45 mins relative to control. The gist of the method: (§1)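 Compound in DMSO in buffer (50 mM potassium phosphate pH 7.4, 0.15 M NaCl, 0.01% Triton X-100), with human ANGPTL4 N-terminal fragment (aa 26-184, 75 nM final) and bovine LPL (15 nM final). Preincubated 10 min at 25 °C with shaking. Stopped after 45 min with 2.5% Triton X-100, and NEFA measured enzymatically. Activity normalised between DMSO+LPL+ANGPTL4 (0%) and DMSO+LPL (100%).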

Data set [2] concerns the target T1, Lipoprotein lipase (Bos taurus). In words: Induction of bovine LPL stabilization using intralipid as substrate at 6.25 uM preincubated for 10 mins with human recombinant ANGPTL4 followed by substrate addition measured after 45 mins relative to control. The gist of the method:
as §1

For data set [3] the target is unchanged. The data set is described as follows: Induction of bovine LPL stabilization using intralipid as substrate at 12.5 uM preincubated for 10 mins with human recombinant ANGPTL4 followed by substrate addition measured after 45 mins relative to control. The gist of the method: as §1
Data set [4] shares this target. The data set is described as follows: Induction of bovine LPL stabilization using intralipid as substrate at 25 uM preincubated for 10 mins with human recombinant ANGPTL4 followed by substrate addition measured after 45 mins relative to control. The gist of the method:
as §1

The next data set deals with T2, Lipoprotein lipase (Bos taurus, UniProt P11151).
T2 sequence (P11151 whole entry): T1 sequence (whole entry)
In words: Induction of bovine LPL stabilization using intralipid as substrate preincubated for 10 mins with human recombinant ANGPTL4 followed by substrate addition measured after 45 mins relative to control. The gist of the method:
as §1

The test system of the next data set is Mus musculus. In words: Hypolipidemic activity in C57B16/J mouse assessed as reduction in plasma triglyceride level at 10 mg/kg, ip qd administered for 4 days followed by olive oil injection through oral gavage one hour post last dose measured at 180 mins. Type of data set: functional, organism-based. The procedure, abridged:
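Female C57B16/J mice, 8-9 weeks, about 18 g, n = 8/group. Given 10 mg/kg i.p. once daily for 4 days, 0.5 ml in PBS pH 7.4 with 3% DMSO and 0.2% Triton X-100. Fasted 8 h before the last dose, then 0.2 ml oral olive oil gavage 1 h after it. Tail-vein EDTA plasma taken at baseline and every 60 min to 180 min. TG measured enzymatically, reported as mean ± SD.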

A further data set deals with Plasma. The data set is described as follows: Drug level in human plasma treated with 1,3-Dioxo-2-(4-(piperidin-1-yl)-3-(p-tolylcarbamoyl)phenyl)isoindoline-5-carboxylic acid at 10 uM after 24 hrs by LC-MS/MS analysis. It is filed as ADME, cell-free.

Usually EC50 stands for the midpoint of the concentration-response curve.

As to `Cc1ccc(NC(=O)c2cc(-n3cc4cc(C(=O)O)ccc4n3)ccc2N2CCCCC2)cc1`, in data set [1], the outcome was inactive. Moreover, the Activity in data set [2] worked out at 11.2%; in data set [3], 90.6%; in data set [4] it was 89.7%. For the same compound, at Lipoprotein lipase, the concentration giving a half-maximal response (EC50) is 5 µM. The outcome in the data set with Mus musculus was Active.

As to `Cc1ccc(NC(=O)c2cc(-c3nc4ccc(C(=O)O)cc4[nH]3)ccc2N2CCCCC2)cc1`, the outcome in data set [1], in data set [2] and in data set [3] was inactive. The Activity in data set [4] was found to be 49%. Also, in the data set with Mus musculus, the outcome was Active.

`Cc1ccc(NC(=O)c2cc(N)ccc2N2CCCCC2)cc1`: the outcome in data set [1], in data set [2], in data set [3] and in data set [4] was inactive. The Drug metabolism entry in the data set with Plasma is on record as “metabolite_detected”.

In the case of `Cc1ccc(NC(=O)c2cc(NC(=O)c3ccc(C(=O)O)cc3C(=O)O)ccc2N2CCCCC2)cc1`, the outcome in data set [1], in data set [2] and in data set [3] was inactive. The Activity in data set [4] stood at 30.6%. Also, the Drug metabolism entry with Plasma is “metabolite_detected”.

In the case of `Cc1ccc(NC(=O)c2cc(N3CCCCC3)ccc2N2C(=O)c3ccc(C(=O)O)cc3C2=O)cc1`, the result in data set [1] and in data set [2] was inactive. Also, the values for the Activity in data set [3] and in data set [4] were 55.1% and 36.3%, respectively.

For `Cc1ccc(NC(=O)c2cc(N3C(=O)c4ccc(C(=O)O)cc4C3=O)ccc2N2CCCCC2)cc1C(F)(F)F`, in data set [1], the result was inactive. The results for the Activity in data set [2], in data set [3] and in data set [4] were 19.4%, 42.2% and 65.8%, respectively.

As to `O=C1c2ccccc2C(=O)N1c1ccccc1`, the result in data set [1], in data set [2], in data set [3] and in data set [4] was inactive.

Turning to `Cc1ccc(NC(=O)c2cc(N3C(=O)c4ccc(N)cc4C3=O)ccc2N2CCCCC2)cc1`, the result in data set [1], in data set [2] and in data set [3] was inactive. Further, the Activity in data set [4] was found to be 11.4%.

`Cc1ccc(NC(=O)c2cc(N3C(=O)c4ccc(Br)cc4C3=O)ccc2N2CCCCC2)cc1`: the outcome in data set [1], in data set [2], in data set [3] and in data set [4] was inactive.

Take `Cc1ccc(NC(=O)c2cc(N3C(=O)c4ccccc4C3=O)ccc2N2CCCCC2)cc1`: the result in data set [1], in data set [2], in data set [3] and in data set [4] was inactive.

Take `O=C(O)c1ccc2c(c1)C(=O)N(c1ccccc1)C2=O`: the outcome in data set [1], in data set [2], in data set [3] and in data set [4] was inactive.

Consider `Cc1ccc(NC(=O)c2cc(N3C(=O)c4ccc(C(=O)O)cc4C3=O)ccc2N2CCOCC2)cc1`, for which the outcome in data set [1], in data set [2], in data set [3] and in data set [4] was inactive.

Regarding `Cc1ccc(NC(=O)c2cc(-n3cc4ccccc4n3)ccc2N2CCCCC2)cc1`, the outcome in data set [1], in data set [2], in data set [3] and in data set [4] was inactive.

For `Cc1ccc(NC(=O)c2cc(-c3cc4cc(C(=O)O)ccc4[nH]3)ccc2N2CCCCC2)cc1`, the Activity in data set [1] worked out at 35%; in data set [2], 101%; in data set [3], 85.5%; in data set [4], 24.5%. Also, in the data set on Mus musculus, the outcome was Active.

As for `CCc1cccc(NC(=O)c2cc(N3C(=O)c4ccc(C(=O)O)cc4C3=O)ccc2N2CCCCC2)c1`, the outcome in data set [1] was inactive. The Activity was 9.2% in data set [2], 63.4% in data set [3] and 71% in data set [4].

`Cc1ccc(NC(=O)c2cccc(N3C(=O)c4ccc(C(=O)O)cc4C3=O)c2N2CCCCC2)cc1`: the outcome in data set [1], in data set [2] and in data set [3] was inactive. The Activity in data set [4] was 13.5%.

For `Cc1ccc(NC(=O)c2ccc(N3CCCCC3)c(N3C(=O)c4ccc(C(=O)O)cc4C3=O)c2)cc1`, the result in data set [1] and in data set [2] was inactive. For the same compound, the values for the Activity in data set [3] and in data set [4] were 81.3% and 79%, respectively.

In the case of `O=C(O)c1ccc2c(c1)C(=O)N(c1ccc(Nc3ccccc3)c(C(=O)Nc3ccccc3-c3ccccc3)c1)C2=O`, the result in data set [1] was inactive. Also, the figures for the Activity in data set [2], in data set [3] and in data set [4] were 45%, 61.5% and 73.8%, respectively.

Take `CCCCCCCCCCNc1ccc(N2C(=O)c3ccc(C(=O)O)cc3C2=O)cc1C(=O)Nc1ccc(C)cc1`: the Activity in data set [1] stood at 13.6%; in data set [2], 5.9%; in data set [3] it was 10%; in data set [4] it was 19.2%.

As to `Cc1ccc(NC(=O)c2cc(NC(=O)c3cc(C(=O)O)ccc3C(=O)O)ccc2N2CCCCC2)cc1`, the result in data set [1], in data set [2] and in data set [3] was inactive. Besides, in data set [4], the Activity worked out at 38.8%. Further, the Drug metabolism result in the data set on Plasma is recorded as “metabolite_detected”.

`Cc1ccc(NC(=O)c2cc(N3C(=O)c4cccc(C(=O)O)c4C3=O)ccc2N2CCCCC2)cc1`: the outcome in data set [1], in data set [2], in data set [3] and in data set [4] was inactive.

Turning to `COCCNc1ccc(N2C(=O)c3ccc(C(=O)O)cc3C2=O)cc1C(=O)Nc1ccc(C)cc1`, the result in data set [1], in data set [2], in data set [3] and in data set [4] was inactive.

On to `Cc1cccc(NC(=O)c2cc(N3C(=O)c4ccc(C(=O)O)cc4C3=O)ccc2N2CCCCC2)c1`, for which the result in data set [1] and in data set [2] was inactive. The Activity in data set [3] was 38.6%; in data set [4], 56.6%.

Take `Cc1ccc(NC(=O)c2cc(N3CCCCC3)cc(N3C(=O)c4ccc(C(=O)O)cc4C3=O)c2)cc1`: the result in data set [1], in data set [2] and in data set [3] was inactive. The Activity in data set [4] worked out at 32.6%.

As to `CCc1cccc(NC(=O)c2cc(N3C(=O)c4ccc(C(=O)O)cc4C3=O)ccc2Nc2ccccc2)c1`, in data set [1], the outcome was inactive. Besides, the Activity in data set [2] came out at 44.3%; in data set [3], 63.9%; in data set [4] it was 52.2%.

For `COc1ccc(NC(=O)c2cc(N3C(=O)c4ccc(C(=O)O)cc4C3=O)ccc2N2CCCCC2)cc1`, the result in data set [1], in data set [2] and in data set [3] was inactive. In addition, the Activity in data set [4] is 43.8%.
